Laboratory results reported in ChEMBL document CHEMBL1123882, “Potential antitumor agents. 51. Synthesis and antitumor activity of substituted phenazine-1-carboxamides” (J Med Chem, 1987).

Assays:
[1] = Lipophilicity (HPLC); type: physicochemical
[2] = test system: L1210; assay: Nanomolar concentration required to reduce the growth of L1210 cells in culture to 50% of control values after 70 h (in vitro); type: functional, cell-based; conditions: Mus musculus, L1210, 70 h
Procedure, shortened: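 L1210 cells were grown in culture with drug for 70 h. IC50 is the drug concentration (nM) reducing growth to 50% of control values.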

[3] = test system: P388; assay: Optimal dose in mg/kg administered intraperitoneally on days 1,5 and 9 required to inhibit the growth of P388 leukemia cells was determined (in vivo); type: functional, Mus musculus
Procedure, shortened: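 Mice were inoculated ip with 10^6 P388 cells. Drug was given ip as a solution in 0.1 mL 30% v/v EtOH/water on days 1, 5 and 9. The optimal dose (mg/kg per day) is the one giving maximal increase in life span; survivors were scored at 50 days, in groups of six.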

[4] = (§1) Average increase in life span of treated animals over control groups of tumor-bearing untreated animals when given at optimal dose (in vivo); type: functional, Mus musculus
Procedure, shortened: (§2)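 Mice inoculated ip with 10^6 P388 cells (drug ip on days 1, 5, 9) or iv with 10^6 Lewis lung cells (drug ip on days 5, 9, 13). Drug given as a solution in 0.1 mL 30% v/v EtOH/water, in mg/kg per day. Value is the average life-span increase versus untreated tumor-bearing controls at the optimal dose. Significance thresholds: ILS >20% (P388), >40% (LL). Groups of six.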

[5] = test system: P388; assay: as §1; type: functional, Mus musculus; procedure, shortened: as §2
[6] = (§3) Optimal dose required after intraperitoneal administration on days 5,9 and 13 to inhibit the growth of lewis lung carcinoma (LL) cells was determined (in vivo); type: functional, Mus musculus
Procedure, shortened: (§4)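 Mice were inoculated iv with 10^6 Lewis lung cells. Drug was given ip in 0.1 mL 30% v/v EtOH/water on days 5, 9 and 13. The optimal dose (mg/kg per day) is the one giving maximal increase in life span; survivors were scored at 60 days, in groups of six.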

[7] = test system: Lewis lung carcinoma cell line; assay: Average increase in life span of treated animals over control groups of tumor-bearing untreated animals when given at optimal dose;NA means no significant activity (in vivo); type: functional, organism-based; conditions: Mus musculus
Procedure, shortened: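 Mice received drug ip as a solution in 0.1 mL 30% v/v EtOH/water at the optimal dose. For P388, 10^6 cells were inoculated ip and drug given on days 1, 5 and 9. For LL, 10^6 cells were inoculated iv and drug given on days 5, 9 and 13. ILS is the mean life-span increase over untreated tumor-bearing controls, significant above 20% (P388) or 40% (LL). Groups were of six. NA means no significant activity up to acutely toxic doses.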

[8] = test system: Lewis lung carcinoma cell line; assay: as §3; type: functional, Mus musculus; procedure, shortened: as §4

Row | SMILES | Rm [1] | IC50 [2] | OD [3] | ILS max [4] | ILS max [5] | OD [6] | ILS max [7] | OD [8]
1 | CN(C)CCNC(=O)c1cccc2c1nc1ccccc1[n+]2[O-] | -0.58 | 3 µM | 150 mg/kg/day | 51 | 81 | 150 mg/kg/day | – | –
2 | CN(C)CCCCNC(=O)c1cccc2nc3ccccc3nc12 | -0.11 | 1.17 µM | 150 mg/kg/day | – | 49 | – | Not significant | 225 mg/kg/day
